Experimental data reported in ChEMBL document CHEMBL1132321, “Nucleosides and nucleotides. 185. Synthesis and biological activities of 4'alpha-C-branched-chain sugar pyrimidine nucleosides” (J Med Chem, 1999).

Experiments:
[1] = test system: Human immunodeficiency virus 1; assay: (§1) Antiviral activity against Human immunodeficiency virus type-1; assay type: functional, organism-based
Summary of the method: (§2)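 Cell-protection read-out: HSV-1 Kos strain on MRC-5 cells, HSV-2 G strain on MRC-5 cells, HIV-1 IIIb strain on MT-4 cells. Cells infected at MOI 0.02, then immediately plated with serial compound dilutions. After 4 days of incubation at 36 °C, viable cells were counted by MTT. […].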

[2] = test system: Human alphaherpesvirus 1; assay: Antiviral activity against Herpes simplex virus type-1 (HSV-1).; assay type: functional, organism-based; summary of the method: as §2
[3] = test system: Human alphaherpesvirus 2; assay: Antiviral activity against Herpes simplex virus type-2 (HSV-2).; assay type: functional, organism-based; summary of the method: as §2
[4] = test system: KB; assay: Cytotoxicity against KB cells.; assay type: functional, cell-based; conditions: Homo sapiens
[5] = test system: L1210; assay: Cytotoxicity against L1210 cells.; assay type: functional, cell-based; conditions: Mus musculus
[6] = test system: Human immunodeficiency virus 1; assay: as §1

SMILES	EC50 [1]	IC50 [1]	EC50 [2]	IC50 [2]	EC50 [3]	IC50 [3]	IC50 [4]	IC50 [5]	EC50 [6]
Nc1ccn([C@H]2C[C@H](O)[C@@](/C=C/Cl)(CO)O2)c(=O)n1	2.1 µM	4.6 µM	> 350 µM	> 350 µM	> 350 µM	> 350 µM	> 350 µM	200 µM	
N#C[C@]1(CO)O[C@@H](n2ccc(N)nc2=O)C[C@@H]1O	0.0012 µM	0.17 µM	3.6 µM	> 350 µM	21 µM	> 350 µM	> 350 µM	0.33 µM	
C[C@]1(CO)O[C@@H](n2ccc(N)nc2=O)C[C@@H]1O	0.062 µM	0.062 µM	3.1 µM	260 µM	0.58 µM	260 µM	> 350 µM	0.16 µM	
Nc1nc2c(ncn2COCCO)c(=O)[nH]1 [ACYCLOVIR]			0.36 µM	> 350 µM	1.1 µM	> 350 µM			
C#C[C@]1(CO)O[C@@H](n2ccc(=O)[nH]c2=O)[C@H](O)[C@@H]1O							> 350 µM	> 350 µM	
C#C[C@]1(CO)O[C@@H](n2ccc(N)nc2=O)C[C@@H]1O	0.0022 µM	0.16 µM	200 µM	> 350 µM	> 350 µM	> 350 µM			
Cc1cn([C@H]2C[C@H](N=[N+]=[N-])[C@@H](CO)O2)c(=O)[nH]c1=O [ZIDOVUDINE]		3.2 µM							0.0041 µM
N#C[C@]1(CO)O[C@@H](n2ccc(N)nc2=O)[C@H](O)[C@@H]1O							> 350 µM	> 350 µM	
N#C[C@]1(CO)O[C@@H](n2ccc(=O)[nH]c2=O)[C@H](O)[C@@H]1O							> 350 µM	> 350 µM	
C=C[C@]1(CO)O[C@@H](n2ccc(N)nc2=O)C[C@@H]1O	0.0086 µM	0.18 µM	> 350 µM	> 350 µM	> 350 µM	> 350 µM	> 350 µM	21 µM	
CC[C@]1(CO)O[C@@H](n2ccc(N)nc2=O)C[C@@H]1O	0.013 µM	0.77 µM	> 350 µM	> 350 µM	> 350 µM	> 350 µM	> 350 µM	55 µM	
C#C[C@]1(CO)O[C@@H](n2ccc(N)nc2=O)[C@H](O)[C@@H]1O							> 350 µM	> 350 µM	
